Publication PMC9055277 (RSC Advances, 2020)

How the values were obtained:
[1] = test system: Salmonella typhimurium TA98; experiment: Salmonella/microsome test; type: cell-based
fish sperm DNA (FS-DNA) = experiment: UV-Vis absorption titration of ligands with FS-DNA; type: binding; settings: on addition of FS-DNA; band 335 nm (1S3), 345 nm (2S3)
Method in brief: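 FS-DNA stock was in Tris–HCl pH 7.4 (A260/A280 > 1.8). Test compound (10 μM, diluted from water stock in Tris–HCl) was titrated with FS-DNA (0–20 μM). Tubes were shaken and incubated 15 min, then scanned 200–800 nm in triplicate. The spectrum of DNA alone was subtracted. Kb came from the Benesi–Hildebrand plot of [DNA]/(εa − εf) vs [DNA] as slope/intercept.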

[2] = test system: Salmonella typhimurium TA100; experiment: Salmonella/microsome test; type: cell-based
FS-DNA bound to EtBr = experiment: Fluorescence quenching of EtBr–FS-DNA system; type: binding, fish; settings: EtBr–FS-DNA (DNA : EtBr 10 : 1), ligand 0–70 μM, Stern–Volmer equation
Method in brief: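 FS-DNA stock in Tris–HCl pH 7.4, kept at 4 °C for up to 72 h, with purity checked by A260/A280 > 1.8. EtBr stock (3.0 × 10⁻³ mol L⁻¹, ethanol) was made fresh. DNA and EtBr were premixed 15 min at 25 °C. Ligand was diluted from water stock in Tris–HCl, added, and incubated 15 min. Slits were 5/10 nm. KSV is the slope of I₀/I vs [Q].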

[3] = TA98, absence of metabolic activation system (−S9)
[4] = TA98, presence of metabolic activation system (+S9), 2S3: at 0.40, 0.20 and 0.10 mg per plate
[5] = TA100, absence of metabolic activation system (−S9)
[6] = TA100, presence of metabolic activation system (+S9)
[7] = −S9, control set of the 2S3 experiment (concentration cell empty)

revertant colonies TA98 +S9 ([1]; 0.02 mg per plate) | revertant colonies TA98 −S9 ([1]; 0.02 mg per plate) | revertant colonies TA98 +S9 ([1]; 0.05 mg per plate) | revertant colonies TA98 −S9 ([1]; 0.05 mg per plate) | revertant colonies TA98 +S9 ([1]; 0.10 mg per plate) | revertant colonies TA98 −S9 ([1]; 0.10 mg per plate) | revertant colonies TA98 +S9 ([1]; 0.20 mg per plate) | revertant colonies TA98 −S9 ([1]; 0.20 mg per plate) | revertant colonies TA98 +S9 ([1]; 0.40 mg per plate) | revertant colonies TA98 −S9 ([1]; 0.40 mg per plate) | revertant colonies TA100 +S9 ([2]; 0.02 mg per plate) | revertant colonies TA100 −S9 ([2]; 0.02 mg per plate) | revertant colonies TA100 +S9 ([2]; 0.05 mg per plate) | revertant colonies TA100 −S9 ([2]; 0.05 mg per plate) | revertant colonies TA100 +S9 ([2]; 0.10 mg per plate) | revertant colonies TA100 −S9 ([2]; 0.10 mg per plate) | revertant colonies TA100 +S9 ([2]; 0.20 mg per plate) | Structure (SMILES) | effect on number of revertant colonies (mutagenicity), in words [1, 3] | effect on number of revertant colonies (mutagenicity), in words [1, 4] | Hypochromism (fish sperm DNA (FS-DNA)) | other results
15.60 ± 2.52 b3 | 17.00 ± 1.00 b3 | 18.40 ± 1.74 b3 | 17.40 ± 1.12 b3 | 25.40 ± 1.83 a2b3 | 20.00 ± 2.25 b3 | 22.00 ± 1.37 a2b3 | 16.60 ± 1.80 b3 | 24.60 ± 2.11 a2b3 | 19.20 ± 2.08 b3 | 187.40 ± 18.93 a1b3 | 182.40 ± 9.15 a2b3 | 190.80 ± 11.16 a2b3 | 195.40 ± 6.96 a3b3 | 196.60 ± 15.75 a2b3 | 185.60 ± 7.20 a2b3 | 183.60 ± 9.35 a2b3 | NC(=O)COc1ccc(-c2cc(=O)c3c(OCC(N)=O)cc(OCC(N)=O)cc3o2)cc1 [2S3, 2,2′-((2-(4-(2-Amino-2-oxoethoxy)phenyl)-4-oxo-4H-chromene-5,7-diyl)bis(oxy))diacetamide] | did not cause an increase | statistically significant increase | 20.91% | revertant colonies TA100 −S9 ([2]; 0.20 mg per plate): 200.00 ± 8.44 a2b3; revertant colonies TA100 +S9 ([2]; 0.40 mg per plate): 210.40 ± 2.31 a3b3; revertant colonies TA100 −S9 ([2]; 0.40 mg per plate): 171.40 ± 8.55 a1b3; effect on number of revertant colonies (mutagenicity), in words [2, 5]: significantly increased; effect on number of revertant colonies (mutagenicity), in words [2, 6]: significantly increased; quenching constant KSV (FS-DNA bound to EtBr): 19600 M⁻¹
9.00 ± 0.44 a3b3 | 12.00 ± 1.41 a1b3 | 7.80 ± 1.11 a2b3 | 14.40 ± 2.20 b3 | 14.00 ± 2.60 b3 | 12.20 ± 0.66 a2b3 | 11.20 ± 2.97 b3 | 13.20 ± 1.01 a1b3 | 7.20 ± 1.68 a1b3 | 11.60 ± 1.63 a1b3 | 47.00 ± 7.16 a3b3 | 112.40 ± 3.28 a3b3 | 48.80 ± 12.85 a2b3 | 94.00 ± 8.43 a3b3 | 62.00 ± 4.95 a3b3 | 85.00 ± 7.17 a3b3 | 47.00 ± 6.73 a3b3 | NC(=O)COc1cc(OCC(N)=O)c2c(=O)c(OCC(N)=O)c(-c3ccc(OCC(N)=O)c(OCC(N)=O)c3)oc2c1 [1S3, 2,2′,2′′-((2-(3,4-bis(2-amino-2-oxoethoxy)phenyl)-4-oxo-4H-chromene-3,5,7-triyl)tris(oxy))triacetamide] | did not cause any detectable increase | did not cause any detectable increase | 22.54% | revertant colonies TA100 −S9 ([2]; 0.20 mg per plate): 80.20 ± 10.65 a2b3; revertant colonies TA100 +S9 ([2]; 0.40 mg per plate): 82.20 ± 5.37 a3b3; revertant colonies TA100 −S9 ([2]; 0.40 mg per plate): 88.80 ± 14.07 a2b3; effect on number of revertant colonies (mutagenicity), in words [2, 5]: did not cause any detectable increase; effect on number of revertant colonies (mutagenicity), in words [2, 6]: did not cause any detectable increase; quenching constant KSV (FS-DNA bound to EtBr): 18300 M⁻¹
 |  |  |  |  |  |  |  |  |  |  |  |  |  |  |  |  | Nc1ccc([N+](=O)[O-])cc1N [NPD, 4-nitro-o-phenylenediamine, reference compound] |  |  |  | revertant colonies TA98 −S9, positive control ([1]; 200 μg mL^−1, −S9, control set of the 1S3 experiment): 4260 ± 291.75; revertant colonies TA98 −S9, positive control [1, 7]: 3808.40 ± 221.78
 |  |  |  |  |  |  |  |  |  |  |  |  |  |  |  |  | [N-]=[N+]=[N-].[Na+] [SA, sodium azide, reference compound] |  |  |  | revertant colonies TA100 −S9, positive control ([2]; 1 μg mL^−1, −S9, control set of the 1S3 experiment): 1497.2 ± 230.28; revertant colonies TA100 −S9, positive control [2, 7]: 1506.40 ± 114.82
